In ChEMBL document CHEMBL4732199, “Potent and orally bioavailable CDK8 inhibitors: Design, synthesis, structure-activity relationship analysis and biological evaluation” (Eur J Med Chem, 2021):
Activity calls are given as the source filed them. No cut-off for these calls is given here.

Key:
[1] = target: Glycogen synthase kinase-3 alpha (Homo sapiens, UniProt P49840); test: Inhibition of human GSKalpha S449A mutant (2 to 3nd residues) using YRRAAVPPSPSLSRHSSPHQS(p) EDEEE as substrate incubated for 40 mins in presence of [gamma-33P]-ATP by scintillation counting method
Sequence of Glycogen synthase kinase-3 alpha (P49840 whole entry): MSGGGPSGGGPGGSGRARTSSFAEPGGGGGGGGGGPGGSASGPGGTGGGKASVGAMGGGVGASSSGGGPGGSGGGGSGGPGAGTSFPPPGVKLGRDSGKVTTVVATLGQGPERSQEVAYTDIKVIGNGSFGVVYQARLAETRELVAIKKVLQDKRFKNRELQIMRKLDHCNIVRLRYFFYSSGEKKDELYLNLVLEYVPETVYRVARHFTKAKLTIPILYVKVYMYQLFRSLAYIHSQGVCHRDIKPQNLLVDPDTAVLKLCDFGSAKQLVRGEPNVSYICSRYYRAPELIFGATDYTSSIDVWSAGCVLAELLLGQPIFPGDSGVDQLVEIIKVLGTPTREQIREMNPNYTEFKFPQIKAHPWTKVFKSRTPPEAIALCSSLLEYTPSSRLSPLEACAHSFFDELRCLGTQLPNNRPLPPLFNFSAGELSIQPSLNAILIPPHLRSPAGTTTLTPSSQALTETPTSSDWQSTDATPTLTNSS
Method in brief: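 Outsourced radioisotope (HotSpot) kinase assay run by a contract lab, with ATP at the kinase's Km(ATP). The IC50 was converted to an apparent Ki by the Cheng-Prusoff equation, Ki = IC50/(1+[ATP]/Km(ATP)), using the experimentally determined Km(ATP).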

[2] = target: T1, Protein kinase C theta type (Homo sapiens, UniProt Q04759); test: Inhibition of human full length PKCtheta using histone H1 as substrate incubated for 40 mins in presence of [gamma-33P]-ATP by scintillation counting method
Method in brief: (§1)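 IC50 measured in a contracted radiometric kinase assay with ATP at the experimentally determined Km(ATP) of each kinase. Apparent Ki was derived by Cheng-Prusoff: Ki = IC50/(1+[ATP]/Km(ATP)).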
Target sequence in this assay (Q04759 whole entry): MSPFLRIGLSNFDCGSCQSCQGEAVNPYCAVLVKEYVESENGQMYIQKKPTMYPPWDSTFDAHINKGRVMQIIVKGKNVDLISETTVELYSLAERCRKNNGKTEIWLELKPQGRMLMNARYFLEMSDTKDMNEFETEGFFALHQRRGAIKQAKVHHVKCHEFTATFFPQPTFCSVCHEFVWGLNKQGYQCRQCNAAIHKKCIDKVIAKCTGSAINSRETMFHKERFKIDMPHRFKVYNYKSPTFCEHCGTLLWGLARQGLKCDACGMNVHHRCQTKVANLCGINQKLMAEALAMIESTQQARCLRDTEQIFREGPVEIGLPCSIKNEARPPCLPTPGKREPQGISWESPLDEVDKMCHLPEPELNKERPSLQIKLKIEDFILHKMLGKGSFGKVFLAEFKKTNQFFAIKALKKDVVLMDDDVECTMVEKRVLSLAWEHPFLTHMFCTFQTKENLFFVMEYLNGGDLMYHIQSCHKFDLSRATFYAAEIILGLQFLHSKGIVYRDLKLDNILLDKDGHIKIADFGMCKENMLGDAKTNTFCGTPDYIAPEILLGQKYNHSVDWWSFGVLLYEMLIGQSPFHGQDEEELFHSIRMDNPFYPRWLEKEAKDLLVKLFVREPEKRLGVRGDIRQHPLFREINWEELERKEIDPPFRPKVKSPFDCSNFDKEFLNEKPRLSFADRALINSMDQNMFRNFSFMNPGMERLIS

HL-60 = test: Growth inhibition human HL-60 cells after 72 hrs by resazurin or MTT assay; format: functional
Method in brief: (§2)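 Tumour cell lines kept in RPMI-1640, DMEM or MEM with 10% FBS at 37 °C, 5% CO2, mycoplasma-free. Exposure lasted 72 h. Viability was read by MTT for adherent solid-tumour lines and by resazurin for suspension leukaemia lines. GI50 came from nonlinear regression, given as mean ± standard deviation of at least two replicates unless stated otherwise.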

[3] = Effect on total STAT1 level in human MV4-11 cells at 1 to 5 times of GI50 concentration after 2 hrs by Western blot analysis; format: ADME, cell-based; conditions: mv4-11, 2 h
HT-29 = test: Growth inhibition human HT-29 cells after 72 hrs by resazurin or MTT assay; format: functional; method in brief: as §2
[4] = Volume of distribution at steady state in Sprague-Dawley rat at 5 mg/kg, iv measured up to 24 hrs by LC-MS/MS analysis; format: ADME, organism-based; conditions: in vivo, read-out: Vdss
[5] = Tmax in Sprague-Dawley rat at 20 mg/kg, po measured up to 24 hrs by LC-MS/MS analysis; format: ADME, organism-based; conditions: in vivo
[6] = Toxicity in BALB/c mouse assessed as interstitial pneumonitis in lung at 70 mg/kg, po administered once daily for 7 days and measured on day 15; format: organism-based; conditions: in vivo, 168 h, time 7 day
[7] = Toxicity in BALB/c mouse assessed as neutrophils at 70 mg/kg, po administered once daily for 7 days and measured on day 15 by flow cytometric analysis; format: organism-based; conditions: in vivo, 168 h, time 7 day
[8] = Toxicity in BALB/c mouse assessed as increase in CD3-T cells at 70 mg/kg, po administered once daily for 7 days and measured on day 15 by flow cytometric analysis; format: organism-based; conditions: in vivo, 168 h, time 7 day
[9] = target: CDK18/Cyclin Y (Homo sapiens) (UniProt Q07002+Q8ND76); test: Inhibition of CDK18/Cyclin Y (unknown origin) at 1 uM; format: protein-complex assay
Method in brief: (§3)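 Residual activity of each kinase with compound at 1 µM, measured in a contracted radioisotope-based kinase profiling assay and expressed as % kinase activity remaining.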

[10] = target: CDK17/Cyclin-Y (Homo sapiens) (UniProt Q00537+Q8ND76); test: Inhibition of CDK17/Cyclin Y (unknown origin) at 1 uM; format: protein-complex assay; method in brief: as §3
Sequence of CDK17/Cyclin-Y (Homo sapiens) (Q00537 whole entry): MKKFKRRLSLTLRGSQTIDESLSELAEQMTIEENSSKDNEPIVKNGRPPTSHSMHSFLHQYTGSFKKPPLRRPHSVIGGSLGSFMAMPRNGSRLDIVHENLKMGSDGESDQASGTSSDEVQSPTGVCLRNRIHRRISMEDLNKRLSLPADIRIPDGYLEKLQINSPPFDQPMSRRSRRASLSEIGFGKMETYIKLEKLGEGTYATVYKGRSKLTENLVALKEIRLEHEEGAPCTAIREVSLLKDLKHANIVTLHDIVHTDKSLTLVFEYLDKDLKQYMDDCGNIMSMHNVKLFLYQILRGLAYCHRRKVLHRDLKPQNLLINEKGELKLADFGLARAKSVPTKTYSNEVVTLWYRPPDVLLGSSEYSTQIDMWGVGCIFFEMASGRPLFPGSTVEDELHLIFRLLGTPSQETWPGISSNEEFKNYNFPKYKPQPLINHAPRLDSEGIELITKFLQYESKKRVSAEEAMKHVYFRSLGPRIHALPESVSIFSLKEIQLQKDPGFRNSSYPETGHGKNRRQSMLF
Sequence of CDK17/Cyclin-Y (Homo sapiens) (Q8ND76 2-341 partner limits assumed): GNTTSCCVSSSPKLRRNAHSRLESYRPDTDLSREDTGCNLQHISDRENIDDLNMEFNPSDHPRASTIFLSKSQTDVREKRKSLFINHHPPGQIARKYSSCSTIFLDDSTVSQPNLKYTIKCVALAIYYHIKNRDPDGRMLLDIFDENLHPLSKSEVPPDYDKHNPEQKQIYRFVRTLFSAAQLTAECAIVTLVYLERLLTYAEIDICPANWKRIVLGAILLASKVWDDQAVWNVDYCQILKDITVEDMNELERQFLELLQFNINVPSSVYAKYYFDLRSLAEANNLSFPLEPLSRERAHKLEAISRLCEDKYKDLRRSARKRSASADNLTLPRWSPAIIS

[11] = target: Cyclin-Y/Cyclin-dependent kinase 16 (Homo sapiens) (UniProt Q00536+Q8ND76); test: Inhibition of CDK16/Cyclin Y (unknown origin) at 1 uM; format: protein-complex assay; method in brief: as §3
[12] = target: CDK9/cyclin T1 (Homo sapiens) (UniProt O60563+P50750); test: Inhibition of CDK9/Cyclin T1 (unknown origin) at 1 uM relative to control; format: protein-complex assay; method in brief: as §3
[13] = target: Cyclin-dependent kinase 5/CDK5 activator 1 (Homo sapiens) (UniProt Q00535+Q15078); test: Inhibition of CDK5/p35 (unknown origin) at 1 uM; format: protein-complex assay; method in brief: as §3
Sequence of Cyclin-dependent kinase 5/CDK5 activator 1 (Homo sapiens) (Q00535 whole entry): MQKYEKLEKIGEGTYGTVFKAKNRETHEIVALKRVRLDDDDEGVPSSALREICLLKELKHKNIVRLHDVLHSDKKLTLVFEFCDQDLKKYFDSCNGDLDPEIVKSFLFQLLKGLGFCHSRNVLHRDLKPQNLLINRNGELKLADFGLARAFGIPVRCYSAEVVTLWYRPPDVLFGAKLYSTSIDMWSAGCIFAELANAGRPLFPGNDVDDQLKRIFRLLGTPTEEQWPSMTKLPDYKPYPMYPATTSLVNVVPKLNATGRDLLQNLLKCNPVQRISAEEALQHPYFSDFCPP
Sequence of Cyclin-dependent kinase 5/CDK5 activator 1 (Homo sapiens) (Q15078 99-307 partner limits assumed): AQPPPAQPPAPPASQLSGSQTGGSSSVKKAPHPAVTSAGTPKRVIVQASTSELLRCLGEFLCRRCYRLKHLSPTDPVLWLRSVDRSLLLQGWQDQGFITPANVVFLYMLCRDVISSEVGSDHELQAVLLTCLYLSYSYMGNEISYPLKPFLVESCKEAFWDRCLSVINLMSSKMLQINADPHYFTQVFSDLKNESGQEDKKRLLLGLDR

[14] = target: Cyclin-dependent kinase 4/cyclin D1 (Homo sapiens) (UniProt P11802+P24385); test: Inhibition of CDK4/cyclin-D1 (unknown origin) at 1 uM; format: protein-complex assay; method in brief: as §3
[15] = target: CDK3/Cyclin E (Homo sapiens) (UniProt P24864+Q00526); test: Inhibition of CDK3/cyclin-E (unknown origin) at 1 uM; format: protein-complex assay; method in brief: as §3
[16] = target: Cyclin-dependent kinase 1/cyclin B1 (Homo sapiens) (UniProt P06493+P14635); test: Inhibition of CDK1/cyclin-B (unknown origin) at 1 uM relative to control; format: protein-complex assay; method in brief: as §3
Sequence of Cyclin-dependent kinase 1/cyclin B1 (Homo sapiens) (P06493 whole entry, looked up): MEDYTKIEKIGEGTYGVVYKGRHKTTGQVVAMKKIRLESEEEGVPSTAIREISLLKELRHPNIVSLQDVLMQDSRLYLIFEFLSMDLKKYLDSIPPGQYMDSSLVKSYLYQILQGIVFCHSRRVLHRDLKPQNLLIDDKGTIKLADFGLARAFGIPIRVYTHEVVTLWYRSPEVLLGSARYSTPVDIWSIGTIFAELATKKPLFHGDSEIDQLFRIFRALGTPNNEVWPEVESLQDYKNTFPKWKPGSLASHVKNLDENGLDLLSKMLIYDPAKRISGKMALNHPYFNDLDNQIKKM
Sequence of Cyclin-dependent kinase 1/cyclin B1 (Homo sapiens) (P14635 whole entry, looked up): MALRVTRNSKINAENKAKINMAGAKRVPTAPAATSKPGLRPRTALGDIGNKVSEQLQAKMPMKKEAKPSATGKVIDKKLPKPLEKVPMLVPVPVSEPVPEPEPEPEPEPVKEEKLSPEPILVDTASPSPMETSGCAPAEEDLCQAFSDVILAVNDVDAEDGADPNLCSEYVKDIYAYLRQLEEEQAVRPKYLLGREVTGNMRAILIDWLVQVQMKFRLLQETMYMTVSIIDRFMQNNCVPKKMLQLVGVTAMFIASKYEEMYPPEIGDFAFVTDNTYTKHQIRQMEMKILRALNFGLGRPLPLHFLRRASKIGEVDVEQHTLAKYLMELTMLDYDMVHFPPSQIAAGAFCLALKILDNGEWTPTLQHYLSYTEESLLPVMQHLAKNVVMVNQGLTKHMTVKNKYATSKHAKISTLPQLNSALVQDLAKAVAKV

CDK9/cyclin T1 = CDK9/cyclin T1 (Homo sapiens, UniProt P50750); test: Inhibition of CDK9/Cyclin T1 (unknown origin); format: protein-complex assay; method in brief: as §1
Sequence of CDK9/cyclin T1 (O60563 whole entry): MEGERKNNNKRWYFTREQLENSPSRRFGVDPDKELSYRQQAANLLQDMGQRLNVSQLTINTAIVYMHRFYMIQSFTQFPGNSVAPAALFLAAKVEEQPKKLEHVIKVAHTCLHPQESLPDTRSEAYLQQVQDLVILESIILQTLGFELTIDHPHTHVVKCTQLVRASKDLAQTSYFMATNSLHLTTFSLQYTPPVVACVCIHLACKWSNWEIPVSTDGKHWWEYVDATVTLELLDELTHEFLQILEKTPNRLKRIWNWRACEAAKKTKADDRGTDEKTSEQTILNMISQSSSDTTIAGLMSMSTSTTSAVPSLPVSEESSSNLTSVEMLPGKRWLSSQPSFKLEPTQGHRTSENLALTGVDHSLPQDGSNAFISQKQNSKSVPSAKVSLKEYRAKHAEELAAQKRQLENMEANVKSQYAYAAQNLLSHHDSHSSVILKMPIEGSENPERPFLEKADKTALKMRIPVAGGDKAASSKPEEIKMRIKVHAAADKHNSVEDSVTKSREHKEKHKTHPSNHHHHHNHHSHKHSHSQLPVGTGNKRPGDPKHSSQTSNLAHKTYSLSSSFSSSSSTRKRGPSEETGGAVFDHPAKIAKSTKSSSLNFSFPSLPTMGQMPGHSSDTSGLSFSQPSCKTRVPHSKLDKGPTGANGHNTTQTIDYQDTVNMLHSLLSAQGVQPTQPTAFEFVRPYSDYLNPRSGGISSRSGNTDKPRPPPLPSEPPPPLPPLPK
Sequence of CDK9/cyclin T1 (P50750 whole entry): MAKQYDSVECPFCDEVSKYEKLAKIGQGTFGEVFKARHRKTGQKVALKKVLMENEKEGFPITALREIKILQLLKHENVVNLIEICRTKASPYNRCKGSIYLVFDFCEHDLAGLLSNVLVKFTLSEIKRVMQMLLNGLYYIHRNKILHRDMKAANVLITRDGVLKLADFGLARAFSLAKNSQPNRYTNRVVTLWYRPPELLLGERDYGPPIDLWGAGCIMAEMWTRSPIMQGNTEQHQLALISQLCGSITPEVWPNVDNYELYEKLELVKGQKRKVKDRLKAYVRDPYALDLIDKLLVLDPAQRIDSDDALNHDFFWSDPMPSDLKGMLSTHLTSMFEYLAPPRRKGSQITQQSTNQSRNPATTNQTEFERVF

[17] = system: Glycogen synthase kinase-3 alpha (Homo sapiens), P49840 [UNDEFINED MUTATION]; test: Inhibition of human GSKalpha S449A mutant (2 to 3nd residues) at 1 uM using YRRAAVPPSPSLSRHSSPHQS(p) EDEEE as substrate incubated for 40 mins in presence of [gamma-33P]-ATP by scintillation counting method relative to control
Sequence of Glycogen synthase kinase-3 alpha (Homo sapiens), P49840 [UNDEFINED MUTATION] (P49840 whole entry, looked up, stated change not applied): as the sequence (P49840 whole entry) above
Method in brief: (§4)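 Single-point screen of residual kinase activity (%) at 1 µM compound. Run as a contract radiometric [γ-33P]-ATP kinase assay, either the KinaseProfiler service or the HotSpot assay. ATP was set at the experimentally determined Km(ATP) of each kinase.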

[18] = target: T1, Protein kinase C theta type; test: Inhibition of human full length PKCtheta at 1 uM using histone H1 as substrate incubated for 40 mins in presence of [gamma-33P]-ATP by scintillation counting method relative to control; method in brief: as §4
Target sequence in this assay (Q04759 whole entry, looked up): as the sequence (Q04759 whole entry) above

[19] = Dissociation constant, pKa of the compound by UV spectrometric titration method; format: physicochemical
[20] = Toxicity in BALB/c mouse assessed as loss of ground substance at 70 mg/kg, po administered once daily for 7 days and measured on day 15; format: organism-based; conditions: in vivo, 168 h, time 7 day
[21] = Toxicity in BALB/c mouse assessed as disordered chondrocyte columns at 70 mg/kg, po administered once daily for 7 days and measured on day 15; format: organism-based; conditions: in vivo, 168 h, time 7 day
[22] = Cmax in BALB/c mouse at 2 mg/kg, iv measured up to 24 hrs by LC-MS/MS analysis; conditions: in vivo
[23] = Tmax in BALB/c mouse at 2 mg/kg, iv measured up to 24 hrs by LC-MS/MS analysis; conditions: in vivo
[24] = Cmax in BALB/c mouse at 10 mg/kg, po measured up to 24 hrs by LC-MS/MS analysis; conditions: in vivo
[25] = Tmax in BALB/c mouse at 10 mg/kg, po measured up to 24 hrs by LC-MS/MS analysis; conditions: in vivo
[26] = Half life in BALB/c mouse at 2 mg/kg, iv measured up to 24 hrs by LC-MS/MS analysis; conditions: in vivo
[27] = Oral bioavailability in BALB/c mouse at 10 mg/kg measured up to 24 hrs by LC-MS/MS analysis; conditions: in vivo

Structure (SMILES) | Ki [1] [nM] | Ki [2] [nM] | GI50 (HL-60) [nM] | Activity [3] | GI50 (HT-29) [nM] | Vd [4] [L/kg] | Tmax [5] [min] | Activity [6] | Activity [7] | Activity [8] | also measured
Cn1cc(-c2ccc(-c3cncc(Cl)c3N3CCC4(CCNC4=O)CC3)cc2)cn1 | 231 | 61 | > 50000 | Non-Toxic | 48600 | 1.38 | 79.8 | Toxic | Non-Toxic | Toxic | 
O=C1NCCC12CCN(c1c(Cl)cncc1-c1cc3ccccc3o1)CC2 | 13 | 109 | 35300 | Non-Toxic | 44200 | 1.11 | 165 | Non-Toxic | Non-Toxic | Toxic | inhibition [9]: inactive; inhibition [10]: inactive; inhibition [11]: inactive; inhibition [12]: > 50%; inhibition [13]: inactive; inhibition [14]: inactive; inhibition [15]: inactive; inhibition [16]: > 50%; Ki (CDK9/cyclin T1): 1770 nM; inhibition [17]: > 50%; inhibition [18]: > 50%; pKa [19]: 4.9; Activity [20]: Toxic; Activity [21]: Toxic; Cmax [22]: 3.44 µM; Tmax [23]: 2.4 min; Cmax [24]: 5.01 µM; Tmax [25]: 25.2 min; half-life [26]: 20.4 min; bioavailability [27]: 33%
